Screening results deposited in PubChem BioAssay by several laboratories.
UCH37 inh = inhibitors of human deubiquitinating enzyme UCH37. purified proteasome/UCH37, Ub-AMC cleavage fluorescence. inhibition, % (concentration not given with the values). 0.33% of 330,000 active;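 active means mean inhibition over replicate wells above about 20%, limit read from the data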;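 further: 0% = compound-free wells with enzyme and 100% = wells lacking proteasome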
Target sequence (Q9Y5K5 whole entry, looked up): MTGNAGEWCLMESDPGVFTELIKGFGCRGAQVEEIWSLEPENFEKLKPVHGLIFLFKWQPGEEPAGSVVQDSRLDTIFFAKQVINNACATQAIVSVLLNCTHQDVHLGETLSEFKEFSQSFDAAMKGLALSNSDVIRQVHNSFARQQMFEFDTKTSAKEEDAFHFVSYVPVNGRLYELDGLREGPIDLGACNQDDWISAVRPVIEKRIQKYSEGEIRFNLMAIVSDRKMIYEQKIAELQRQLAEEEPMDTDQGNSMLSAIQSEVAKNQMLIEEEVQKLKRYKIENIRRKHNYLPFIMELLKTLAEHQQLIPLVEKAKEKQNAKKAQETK
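Material: Human UCH37 enzyme supplied as purified proteasome complex | Schedule: 30 min preincubation with enzyme, 25 min cleavage at room temperature | Detection: AMC fluorescence 355/460 nm | Measure: % inhibition of Ub-AMC cleavage fluorescence | Controls: Wells without proteasome as full block, compound-free enzyme plus substrate as uninhibited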
MsrA inh = inhibitors of bovine MsrA. 0.75% of 360,000 active. inhibition, % at 15.5 µM. purified bovine MsrA, absorbance read-out; in the data active means inhibition above about 4.5%;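 further: 0% = vehicle wells with enzyme and 100% = reference inhibitor wells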
MsrA act = bovine methionine sulfoxide reductase A activation; purified bovine MsrA, absorbance read-out; activation, % at 10.6 µM; 0.3% of 360,000 active; AID 602163; in the data active means activation above about 7.5%;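 further: 0% = vehicle and 100% = reference activator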
aDG glyco up = increases alpha dystroglycan glycosylation; activation, % at 10 µM; Pro5-aDG cells, alpha-DG glycosylation AlphaScreen (IIH6); 0% Pro5, 100% B10-LARGE cell signal; 0.22% of 360,000 active;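 active means activation of at least 8% versus controls, or a plate z-score of at least 8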;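 further: Pro5 are CHO cells carrying HIG-tagged alpha-DG that lacks glycosylation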
Vif inh = blocks HIV Vif function | AID 602346 | inhibition, % at 7.49 µM | HEK293T cells, Vif self-association by quenched fluorescence, imaging, 24 h | 0.35% of 340,000 active; in the data active means inhibition above about 50%, passing the limit was not always enough
N-glyco inh = blocks N-linked glycosylation in D54 reporter cells; D54 ERlucT glycosylation luciferase reporter, 24 h; percent of 100 nM tunicamycin response; reporter increase, % at 12.5 µM; 0.23% of 360,000 active;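 active means mean luciferase reporter signal, scaled so untreated is 0 and the glycosylation-blocking control 100, at or above a set limit in every replicate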;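 further: luciferase carries N-glycosylation sites so blocking glycosylation raises the light; 0% = median of neutral control wells and 100% = median of 100 nM tunicamycin wells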
aDG glyco conf = alpha-DG glycosylation activation, confirmation | shares compounds with aDG glyco up | Pro5-aDG cells, IIH6 AlphaLISA; scaled to LARGE-overexpressing B10 cells as 100% | activation, % at 10 µM (by protocol) | 17% of 600 active | AID 651671;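 active means activation of at least 7% in one or more replicates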;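 further: cells exposed to compound for two days before detection; 0% = DMSO-treated Pro5 cells and 100% = DMSO-treated B10-LARGE cells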
An asterisk follows results filed as active; . = no result given. Most compounds without a hit are left out; they make up all but 1.9% or so of the library.

SMILES | UCH37 inh | MsrA inh | MsrA act | aDG glyco up | Vif inh | N-glyco inh | aDG glyco conf
CC(C)NC(=O)N(C)C[C@H]1Oc2ccc(NC(=O)Cc3ccccc3)cc2C(=O)N([C@H](C)CO)C[C@@H]1C | 3.9 | 0.4 | -0.8 | 9.5* | 0.9 | -0.3 | -0.9
CC1(NC(=O)Nc2cc([N+](=O)[O-])ccc2O)CCS(=O)(=O)C1 (configuration not stated) | 10.9 | 0.7 | -2.6 | 6.9* | 5.7 | -1.1 | 0.2
c1ccc(-c2nc(N3CCOCC3)c3ccccc3n2)nc1 | 10.0 | 2.3 | -1.9 | 7.0* | -3.8 | -1.3 | 2.8
ON=C(COc1ccccc1O)c1ccccc1 | 1.1 | . | . | . | . | . | .
C/C(=N\N=C1\NC(=O)CC(C(=O)O)S1)c1ccc(F)cc1 (configuration not stated) | . | 0.5 | -4.3 | -0.1 | -7.5 | 2.5 | .
COc1ccc(C=NOCC(=O)Nc2nc3ccccc3s2)cc1OC | 0.5 | . | . | . | . | . | .
CCOc1ccc(S(=O)(=O)N2CCN(c3ccccc3OC)CC2)c2cccnc12 | 4.7 | 1.3 | -0.5 | 6.5* | . | -0.2 | 0.1
Oc1ccc(C[C@H]2CNC(=S)N2CC2CCCN2C[C@H](Cc2ccc(O)cc2)N2C[C@H](Cc3ccccc3)N(CC3CCCCC3)C2=S)cc1 (some centres not stated) | . | 0.4 | 1.4 | 8.9* | -20.3 | -5.4 | 4.2
Cc1ccc(C2(c3noc(CN4CCC(c5ccncc5)CC4)n3)CCCC2)cc1 | 3.4 | 0.3 | -0.7 | 6.0* | -6.4 | -7.5 | -0.3
Cc1c(N=C/C=C/c2ccccc2)c(=O)n(-c2ccccc2)n1C | 12.0 | 3.4 | -4.1 | 0.2 | . | -2.4 | .
CC(=O)Nc1ccc(S(=O)(=O)NN=Cc2cccnc2)cc1 | 6.8 | . | . | . | . | . | .
O=C(CSC(=S)N1CCCC1)c1ccccc1 | 0.3 | -1.2 | -2.8 | -0.4 | -0.3 | -14.7 | .
CC(=O)Oc1ccc(C(C)=NN2CCN(Cc3ccc(C)cc3)CC2)cc1 | 6.4 | . | . | . | . | . | .
COc1ccccc1NC(=O)CC1S/C(=N/N=C2CCCc3ccccc32)NC1=O (configuration not stated) | 4.0 | . | . | . | . | . | .
COc1ccc(C=NNC(=O)COc2ccccc2Cl)cc1Cn1nc(C)cc1C | -0.1 | . | . | . | . | . | .
CC(C)CNC(=O)c1cc(-c2ccco2)on1 | 0.0 | -0.8 | -2.4 | -0.2 | -9.2 | 4.7 | .
O=C(CCN1C(=O)c2ccccc2C1=O)NCc1ccc(Cl)cc1 | 0.5 | -1.3 | -2.8 | 2.7* | 22.0 | 0.0 | 0.4
CCCN(CCC)C(=O)C1CCCN(S(=O)(=O)c2ccc3c(c2)oc(=O)n3C)C1 (configuration not stated) | -1.2 | 0.0 | -2.0 | 8.0* | 27.3 | -0.6 | -0.2
Cc1cc(CNC(=O)COc2cc(F)ccc2[N+](=O)[O-])c2ccccc2n1 | 3.6 | 1.0 | -0.6 | 8.2* | 9.4 | 3.0 | -0.6
CC1CC(C)CN(C(=O)COC(=O)c2ccc([N+](=O)[O-])o2)C1 (configuration not stated) | 13.5 | 1.0 | 0.2 | 0.3 | -0.6 | -1.5 | .
CC(=NNC(N)=O)C1CC(CC(C)C)C(=O)O1 (configuration not stated) | -0.2 | . | . | . | . | . | .
CCOC(=O)C(/C(N)=N/C(=O)Nc1ccccc1)=C(\C)O | 1.7 | -0.6 | -13.5 | 2.9* | -1.5 | 0.6 | -0.6
Clc1ccc(C=Nc2c(-c3ccc(Cl)cc3)nc3n2CCS3)cc1 | 6.8 | . | . | . | . | . | .
Cc1ccccc1OCC(=O)N/N=C/c1ccc([N+](=O)[O-])o1 | . | 4.1 | -10.3 | 7.9* | 0.6 | 0.6 | 3.3
O=c1c2ccccc2nc(-c2ccccc2)n1N=Cc1ccc([N+](=O)[O-])cc1 | -0.4 | . | . | . | . | . | .
SMILES | UCH37 inh | MsrA inh | MsrA act | aDG glyco up | Vif inh | N-glyco inh | aDG glyco conf
Cc1cc(C)nc(NN=Cc2cc(Br)ccc2O)n1 | 4.3 | . | . | . | . | . | .
O=C1c2ccccc2C(=O)C1c1ccc(Br)cc1 | 2.1 | 0.2 | 0.4 | 0.4 | -3.8 | -1.2 | .
Nc1cc2c3ccccc3ccc2c2ccccc12 | -192.1 | 0.3 | 4.4 | 4.7* | 18.6 | -9.2 | -0.1
O=[N+]([O-])c1ccc(C=NN/C(=N/c2ccccn2)c2ccccn2)cc1 | 10.1 | . | . | . | . | . | .
CC1(C)CC(=O)C(=NNc2ccc(Cl)cc2)CO1 | 6.3 | . | . | . | . | . | .
COC(=O)C1=C(C)N=c2sc(=Cc3cccs3)c(=O)n2C1c1ccc(F)cc1 (configuration not stated) | 6.2 | . | . | . | . | . | .
CC(=NNC(=O)c1cccs1)c1ccc2ccccc2c1 | -21.2 | . | . | . | . | . | .
O=[N+]([O-])c1cc(-c2ccc(/C=N/n3cnnc3)o2)ccc1Cl | . | -0.1 | -1.8 | 0.0 | -8.0 | 1.8 | .
CC[C@]12c3[nH]c4ccc(Cl)cc4c3CCN1C(=O)[C@@H](CC(=O)NCCc1ccccn1)C[C@@H]2C(=O)N1CCN(C(=O)C2CC2)CC1 | 3.9 | 0.9 | -1.3 | 7.9* | -12.6 | 0.5 | 2.0
CC(=NNC(=O)CNC(=O)c1cccnc1)c1ccc([N+](=O)[O-])cc1 | 6.5 | . | . | . | . | . | .
CC(=NNC(=O)c1nnn(-c2nonc2N)c1COc1ccccc1)c1ccccc1Cl | 6.5 | . | . | . | . | . | .
Cc1cc(C)c(C(N)=O)c(Nc2cccc3ccccc23)n1 | 3.9 | 2.1 | 2.2 | 5.7* | -22.9 | 1.7 | 0.2
C[C@H]1CN([C@@H](C)CO)C(=O)Cc2cc(NC(=O)CCC(F)(F)F)ccc2O[C@H]1CN(C)Cc1ccc(C(F)(F)F)cc1 | -2.3 | -0.3 | -0.1 | 0.5 | . | -4.1 | .
CC1(C)OC(=O)C(=NNc2ccccc2)C(=O)O1 | . | 4.0 | -7.5 | 0.0 | -3.1 | -3.5 | .
CC(C)C(NC(=O)c1ccc2c(c1)OCO2)C(=O)NN=Cc1cccs1 (configuration not stated) | 1.4 | . | . | . | . | . | .
Cc1ccc(N(Cc2cc3ccc(C)cc3[nH]c2=O)C(=O)c2ccco2)c(C)c1 | -6.8 | 1.1 | -3.6 | 2.4* | -8.9 | -4.3 | 0.7
CC(=O)N1CCCc2cc(S(=O)(=O)N3CCC(C)CC3)ccc21 | 4.2 | 0.3 | 3.5 | 22.9* | -2.9 | 0.3 | -0.8
Cc1ccc(-n2c(SCC(N)=O)nnc2-c2ccco2)cc1 | 0.1 | -0.4 | -0.5 | 4.3* | 3.6 | -1.0 | 1.5
CC(C)c1cc(-c2cc(-c3ccc(Cl)cc3)on2)nc(NC2CCCC2)n1 | -8.7 | -0.5 | -7.9 | 5.7* | 6.2 | -1.7 | 1.3
Cc1cncn1CCc1nc2c3ccccc3nc(SCC(=O)Nc3cccc(Cl)c3)n2n1 | 5.5 | 0.0 | -1.5 | 8.7* | -1.3 | -3.1 | 5.3*
O=C(NN=Cc1ccccc1)c1ccccc1-n1cccc1 | 1.8 | . | . | . | . | . | .
COc1ccc(C(=O)c2sc(Nc3ccccc3)nc2N)cc1 | 0.9 | -0.6 | -3.4 | -0.3 | -1.3 | 24.9 | .
CC(=O)N1CCCc2cc(S(=O)(=O)N3CCN(C4CCCCC4)CC3)ccc21 | 1.5 | -1.4 | -5.7 | 0.2 | -3.9 | -1.3 | .
